Residue numbers refer to the chain shown, from its start.
Key:
Assay in all cases: spectral perturbation titration
Format in all cases: binding
[1] = target: T1, nitrate reductase (NarB) (Synechococcus elongatus, UniProt P39458, R84K)
T1 sequence (P39458 15-729 R84K): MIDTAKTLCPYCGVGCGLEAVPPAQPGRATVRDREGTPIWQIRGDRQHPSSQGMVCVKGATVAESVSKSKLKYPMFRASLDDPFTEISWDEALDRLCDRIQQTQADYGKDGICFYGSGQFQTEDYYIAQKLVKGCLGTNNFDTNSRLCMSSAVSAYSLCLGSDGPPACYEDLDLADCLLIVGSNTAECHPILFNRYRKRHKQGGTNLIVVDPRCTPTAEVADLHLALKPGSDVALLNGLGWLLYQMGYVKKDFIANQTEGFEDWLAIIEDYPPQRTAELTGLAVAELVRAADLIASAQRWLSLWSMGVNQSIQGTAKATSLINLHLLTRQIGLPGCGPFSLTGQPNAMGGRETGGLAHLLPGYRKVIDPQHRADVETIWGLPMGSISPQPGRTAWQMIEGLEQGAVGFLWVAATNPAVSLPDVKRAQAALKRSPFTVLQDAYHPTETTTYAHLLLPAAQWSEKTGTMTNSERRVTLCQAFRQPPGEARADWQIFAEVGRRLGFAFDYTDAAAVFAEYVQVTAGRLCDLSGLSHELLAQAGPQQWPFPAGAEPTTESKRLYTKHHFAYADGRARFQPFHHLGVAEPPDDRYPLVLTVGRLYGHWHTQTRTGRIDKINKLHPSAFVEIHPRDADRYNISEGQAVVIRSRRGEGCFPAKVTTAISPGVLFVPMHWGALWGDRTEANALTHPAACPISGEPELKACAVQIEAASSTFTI
Summary of the method: (§1)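 Single-residue NarB variants were made by site-directed mutagenesis and expressed and purified as for wild type (His6, Co affinity, DEAE, gel filtration). Complex formation with ferredoxin or nitrate was followed by difference absorbance at variant-specific wavelength pairs chosen for signal:noise. The change at saturating nitrate was taken as 100% complex. Kd came from fitting perturbation magnitude against ligand concentration to a single binding isotherm.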

[2] = target: T2, nitrate reductase (NarB) (Synechococcus elongatus, UniProt P39458, K144R)
T2 sequence (P39458 15-729 K144R): T1 sequence (P39458 15-729 R84K) with K70R, K130R
Summary of the method: as §1

[3] = target: T3, nitrate reductase (NarB) (Synechococcus elongatus, UniProt P39458)
T3 sequence (P39458 15-729): T1 sequence (P39458 15-729 R84K) with K70R
Summary of the method: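 Recombinant wild-type Synechococcus sp. PCC 7942 NarB had its first 14 residues deleted and a C-terminal His6 tag. It was expressed in E. coli DH5a with 100 μM molybdate and purified by Co affinity, DEAE and gel filtration. Oxidized enzyme was titrated with ferredoxin (read at 420 minus 600 nm) or nitrate (read at 400 minus 470 nm; change at saturating nitrate taken as 100% complex). Kd came from a single binding isotherm fit.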

`O=[N+]([O-])O` [nitrate] showed a Kd [1] of 6 ± 1 µM, a Kd [2] of 13.4 ± 3 µM and a Kd [3] of 1 ± 0.3 µM.
